# Measured values: ChEMBL document CHEMBL1135402, “New serotonin 5-HT(2A), 5-HT(2B), and 5-HT(2C) receptor antagonists: synthesis, pharmacology, 3D-QSAR, and molecular modeling of (aminoalkyl)benzo and heterocycloalkanones” (J Med Chem, 2002)
# Biological target: T1, 5-hydroxytryptamine receptor 2A (Rattus norvegicus, UniProt P14842)
# Assay: Negative log concentration of antagonistic compound was determined on 5-hydroxytryptamine 2A receptor of Rat thoracic aorta
# Type: functional, tissue-based
# Conditions: read-out: pA2 (converted)
# Method in brief: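 Denuded thoracic aorta rings (4 mm) from male Sprague–Dawley rats (250–350 g), 2 g tension in Krebs organ bath; isometric contraction. Sensitized with 10 μM 5-HT, then cumulative 5-HT curves (30 nM–100 μM) alternating with 60 min equilibration; two matching control runs, then antagonist added 20 min before end of equilibration. Single-concentration method: […].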
# T1 sequence (P14842 whole entry): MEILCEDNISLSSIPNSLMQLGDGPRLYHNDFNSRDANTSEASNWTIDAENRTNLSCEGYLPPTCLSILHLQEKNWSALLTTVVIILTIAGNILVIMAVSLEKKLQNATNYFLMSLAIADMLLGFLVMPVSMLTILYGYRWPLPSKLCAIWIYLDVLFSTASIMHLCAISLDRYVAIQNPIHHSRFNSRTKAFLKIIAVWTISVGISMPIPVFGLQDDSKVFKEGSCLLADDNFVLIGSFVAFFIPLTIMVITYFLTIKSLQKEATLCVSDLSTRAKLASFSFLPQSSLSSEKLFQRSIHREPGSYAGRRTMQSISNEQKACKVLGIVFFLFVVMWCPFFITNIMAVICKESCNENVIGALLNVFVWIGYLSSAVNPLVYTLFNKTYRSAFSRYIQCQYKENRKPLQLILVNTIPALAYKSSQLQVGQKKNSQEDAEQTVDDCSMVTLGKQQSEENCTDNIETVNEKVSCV
row,Kb [nM],Structure (SMILES)
1,31.6,CCc1c(C)[nH]c2c1C(=O)C(CCN1CCN(c3ccccc3OC)CC1)CC2 (stereo not drawn)

# Biological target: 5-hydroxytryptamine receptor 2C (Bos taurus)
# Assay: Inhibitory constant was determined on 5-hydroxytryptamine 2C receptor of Bovine choroid plexus
# Conditions: not given
row,Log Ki,Structure (SMILES)
1,-6.69,O=C1CC(CN2CCC(c3noc4cc(F)ccc34)CC2)Cc2sccc21 (racemic)

# Biological target: 5-hydroxytryptamine receptor 2A (Homo sapiens, UniProt P28223)
# Sequence (P28223 whole entry): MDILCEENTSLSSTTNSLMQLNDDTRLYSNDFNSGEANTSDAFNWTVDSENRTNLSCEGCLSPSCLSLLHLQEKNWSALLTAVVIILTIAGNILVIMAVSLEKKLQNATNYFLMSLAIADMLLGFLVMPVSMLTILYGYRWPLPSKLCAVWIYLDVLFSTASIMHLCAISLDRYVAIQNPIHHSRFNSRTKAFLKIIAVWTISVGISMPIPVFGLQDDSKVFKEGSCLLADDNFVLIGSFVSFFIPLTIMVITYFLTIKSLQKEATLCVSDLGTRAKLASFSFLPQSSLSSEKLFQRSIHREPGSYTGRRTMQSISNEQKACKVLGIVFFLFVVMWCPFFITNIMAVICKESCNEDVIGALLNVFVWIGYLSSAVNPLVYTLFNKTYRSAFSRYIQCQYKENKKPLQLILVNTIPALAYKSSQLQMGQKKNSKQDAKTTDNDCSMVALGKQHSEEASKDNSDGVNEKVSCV
# Assay: Inhibitory constant for human 5-hydroxytryptamine 2A receptor transfected in to CHO cells
# Type: cell-based
# Conditions: not given
# Method in brief: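 CHO cells stably expressing cloned human 5-HT2A, grown 24 h in dialyzed FCS before harvest; membranes in 50 mM Tris-HCl pH 7.5. […] Ki from IC50 by Cheng–Prusoff.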
row,Structure (SMILES),Ki [nM]
1,O=C(CCCN1CCN(CCC2Cc3ccccc3C2=O)CC1)c1ccc(F)cc1 (stereo not drawn),67.6
2,O=C1c2ccoc2CCC1CCN1CCC(c2noc3cc(F)ccc23)CC1 (stereo not drawn),0.724

# Results, then the molecule that gave them:
row,Ki [nM],Structure (SMILES)
1,1.17,O=C1CC(CN2CCC(c3noc4cc(F)ccc34)CC2)Cc2[nH]c3ccccc3c21 (stereo not drawn)
2,115,O=C(CCCN1CCN(CC2CC(=O)c3ccccc3C2)CC1)c1ccc(F)cc1 (stereo not drawn)

# Biological target: T1, 5-hydroxytryptamine receptor 2A
# Assay: Negative log concentration of antagonist on 5-hydroxytryptamine 2A receptor in rat thoracic aorta
# Type: functional, tissue-based
# Conditions: read-out: pA2 (converted)
row,Structure (SMILES),Kb [nM]
1,O=C(c1ccc(F)cc1)C1CCN(CCC2Cc3cc(F)ccc3C2=O)CC1 (stereo not drawn),7.59
2,O=C(c1ccc(F)cc1)C1CCN(CCC2Cc3ccccc3C2=O)CC1 (stereo not drawn),7.59
3,O=C1CC(CN2CCC(c3noc4cc(F)ccc34)CC2)Cc2sccc21 (racemic),0.741
4,O=C(CCCN1CCN(CC2CC(=O)c3ccsc3C2)CC1)c1ccc(F)cc1 (stereo not drawn),16.2
5,O=C1CC(CN2CCC(C(=O)c3ccc(F)cc3)CC2)Cc2occc21 (stereo not drawn),52.5
6,O=C(c1ccc(F)cc1)C1CCN(CCC2CCc3ccccc3C2=O)CC1 (stereo not drawn),33.9
7,O=C(CCCN1CCN(CCC2Cc3ccccc3C2=O)CC1)c1ccc(F)cc1 (stereo not drawn),50.1
8,COc1ccccc1N1CCN(CC2CC(=O)c3ccsc3C2)CC1 (stereo not drawn),1260
9,O=C1c2ccoc2CCC1CCN1CCC(c2noc3cc(F)ccc23)CC1 (stereo not drawn),0.562
10,COc1ccccc1N1CCN(CCC2CCc3sccc3C2=O)CC1 (stereo not drawn),112
11,COc1ccccc1N1CCN(CCC2CCc3ccccc3C2=O)CC1 (stereo not drawn),191
12,O=C(c1ccc(F)cc1)C1CCN(CCC2Cc3sccc3C2=O)CC1 (stereo not drawn),1.2
13,O=C(c1ccc(F)cc1)C1CCN(CCC2CCc3occc3C2=O)CC1 (stereo not drawn),26.3
14,COc1ccccc1N1CCN(CCC2CCc3occc3C2=O)CC1 (stereo not drawn),501

# Results, then the molecule that gave them:
row,Kb [nM],Structure (SMILES)
1,23.4,O=C(CCCN1CCN(CCC2Cc3sccc3C2=O)CC1)c1ccc(F)cc1 (stereo not drawn)
2,158,COc1ccccc1N1CCN(CCC2Cc3ccccc3C2=O)CC1 (stereo not drawn)
3,15.1,O=C1CC(CN2CCC(C(=O)c3ccc(F)cc3)CC2)Cc2sccc21 (stereo not drawn)
4,148,O=C(CCCN1CCN(CCC2CCc3sccc3C2=O)CC1)c1ccc(F)cc1 (stereo not drawn)
5,331,COc1ccccc1N1CCN(CC2CC(=O)c3ccccc3C2)CC1 (stereo not drawn)
6,178,O=C(c1ccc(F)cc1)C1CCN(CCC2CCCc3ccccc3C2=O)CC1 (stereo not drawn)
7,490,O=C1c2ccsc2CCC1CCN1CCN(c2ccccn2)CC1 (stereo not drawn)
8,617,COc1ccccc1N1CCN(CC2CC(=O)c3ccccc32)CC1 (stereo not drawn)
9,44.7,O=C(CCCN1CCN(CCC2CCc3ccccc3C2=O)CC1)c1ccc(F)cc1 (stereo not drawn)
10,53.7,O=C(CCCN1CCN(CC2CC(=O)c3ccccc3C2)CC1)c1ccc(F)cc1 (stereo not drawn)

# Biological target: T1, 5-hydroxytryptamine receptor 2A
# Assay: Inhibitory constant on 5-hydroxytryptamine 2A receptor of Rat frontal cortex
# Type: tissue-based
# Conditions: not given
row,Structure (SMILES),Ki [nM]
1,O=C1c2ccoc2CCC1CCN1CCC(c2noc3cc(F)ccc23)CC1 (stereo not drawn),1.07
2,O=C(c1ccc(F)cc1)C1CCN(CCC2CCc3occc3C2=O)CC1 (stereo not drawn),19.5
3,COc1ccccc1N1CCN(CCC2CCc3occc3C2=O)CC1 (stereo not drawn),191

# Other lines, results leading:
row,Ki [nM],Structure (SMILES)
1,195,COc1ccccc1N1CCN(CCC2Cc3ccccc3C2=O)CC1 (stereo not drawn)
2,174,O=C1c2ccsc2CCC1CCN1CCN(c2ccccn2)CC1 (stereo not drawn)

# Biological target: T2, 5-hydroxytryptamine receptor 2C (Homo sapiens, UniProt P28335)
# T2 sequence (P28335 whole entry): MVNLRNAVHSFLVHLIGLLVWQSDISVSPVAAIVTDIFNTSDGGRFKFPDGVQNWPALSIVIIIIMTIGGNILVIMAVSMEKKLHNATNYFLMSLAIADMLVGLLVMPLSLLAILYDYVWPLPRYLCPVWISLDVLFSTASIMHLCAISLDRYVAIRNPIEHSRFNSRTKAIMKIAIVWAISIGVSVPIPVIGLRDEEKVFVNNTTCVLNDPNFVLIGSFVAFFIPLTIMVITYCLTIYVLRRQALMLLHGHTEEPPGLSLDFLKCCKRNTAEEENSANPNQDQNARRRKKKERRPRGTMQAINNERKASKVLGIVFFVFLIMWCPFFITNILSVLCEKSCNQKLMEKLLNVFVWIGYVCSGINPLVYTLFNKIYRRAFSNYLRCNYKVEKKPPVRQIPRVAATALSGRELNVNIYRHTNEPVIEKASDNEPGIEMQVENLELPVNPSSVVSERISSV
# Assay: Inhibitory constant on human 5-hydroxytryptamine 2C receptor transfected in to HeLa cells
# Type: cell-based
# Conditions: not given
# Method in brief: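 HeLa cells stably expressing cloned human 5-HT2C, grown 24 h in dialyzed FCS; membranes as for human 5-HT2A. [3H]mesulergine (2 nM final) competition, nonspecific with 1 μM mianserine, 1 h at room temperature; GF/B filtration, scintillation counting. Ki via Cheng–Prusoff.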
row,Ki [nM],Structure (SMILES)
1,27.5,O=C1CC(CN2CCC(c3noc4cc(F)ccc34)CC2)Cc2[nH]c3ccccc3c21 (stereo not drawn)
2,> 10000,O=C(CCCN1CCN(CCC2Cc3ccccc3C2=O)CC1)c1ccc(F)cc1 (stereo not drawn)
3,34.7,O=C1c2ccoc2CCC1CCN1CCC(c2noc3cc(F)ccc23)CC1 (stereo not drawn)

# Biological target: Serotonin receptor 2a and 2c (5HT2A and 5HT2C) (Rattus norvegicus) (UniProt P08909+P14842)
# Sequence (P08909 whole entry, looked up): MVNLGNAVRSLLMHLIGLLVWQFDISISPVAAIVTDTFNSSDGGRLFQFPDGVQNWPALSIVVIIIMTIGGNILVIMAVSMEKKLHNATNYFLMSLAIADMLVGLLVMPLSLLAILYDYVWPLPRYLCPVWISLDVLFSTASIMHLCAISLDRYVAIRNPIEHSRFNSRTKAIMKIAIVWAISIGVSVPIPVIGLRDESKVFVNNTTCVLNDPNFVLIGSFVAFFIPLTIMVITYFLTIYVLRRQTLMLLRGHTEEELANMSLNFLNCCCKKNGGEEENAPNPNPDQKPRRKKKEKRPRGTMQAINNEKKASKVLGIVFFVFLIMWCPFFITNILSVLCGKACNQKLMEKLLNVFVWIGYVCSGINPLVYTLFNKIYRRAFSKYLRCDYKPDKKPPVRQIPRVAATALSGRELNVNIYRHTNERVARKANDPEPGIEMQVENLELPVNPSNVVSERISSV
# Sequence (P14842 whole entry, looked up): as the sequence (P14842 whole entry) above
# Assay: Selectivity ratio towards Ki of 5-hydroxytryptamine 2A receptor to 5-hydroxytryptamine 2C receptor
# Type: protein assay
# Conditions: not given
row,Structure (SMILES),Ratio
1,O=C(c1ccc(F)cc1)C1CCN(CCC2Cc3cc(F)ccc3C2=O)CC1 (stereo not drawn),219
2,CCc1c(C)[nH]c2c1C(=O)C(CCN1CCN(c3ccccc3OC)CC1)CC2 (stereo not drawn),2.5
3,O=C1CC(CN2CCC(C(=O)c3ccc(F)cc3)CC2)Cc2occc21 (stereo not drawn),616
4,O=C(c1ccc(F)cc1)C1CCN(CCC2CCc3ccccc3C2=O)CC1 (stereo not drawn),29
5,O=C(CCCN1CCN(CCC2Cc3ccccc3C2=O)CC1)c1ccc(F)cc1 (stereo not drawn),50
6,O=C1c2ccoc2CCC1CCN1CCC(c2noc3cc(F)ccc23)CC1 (stereo not drawn),65
7,COc1ccccc1N1CCN(CCC2CCc3ccccc3C2=O)CC1 (stereo not drawn),5.8
8,O=C(c1ccc(F)cc1)C1CCN(CCC2CCc3occc3C2=O)CC1 (stereo not drawn),18
9,COc1ccccc1N1CCN(CCC2CCc3occc3C2=O)CC1 (stereo not drawn),3

# The next lines start with the values.
row,Ratio,Structure (SMILES)
1,1.5,COc1ccccc1N1CCN(CCC2Cc3ccccc3C2=O)CC1 (stereo not drawn)
2,36,O=C1CC(CN2CCC(c3noc4cc(F)ccc34)CC2)Cc2[nH]c3ccccc3c21 (stereo not drawn)
3,5.5,COc1ccccc1N1CCN(CC2CC(=O)c3ccccc3C2)CC1 (stereo not drawn)
4,9.8,O=C1c2ccsc2CCC1CCN1CCN(c2ccccn2)CC1 (stereo not drawn)
5,46,O=C(CCCN1CCN(CCC2CCc3ccccc3C2=O)CC1)c1ccc(F)cc1 (stereo not drawn)
6,1780,O=C(CCCN1CCN(CC2CC(=O)c3ccccc3C2)CC1)c1ccc(F)cc1 (stereo not drawn)
